ChEMBL document CHEMBL1146073, “A pyridazine series of alpha2/alpha3 subtype selective GABA A agonists for the treatment of anxiety” (J Med Chem, 2006)
The source made the active and inactive calls. The calls are words filed in the database; no cut-off is given here.

Assays:
[1] = Plasma clearance in rat; assay type: ADME, organism-based
In short: (§1)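 Pharmacokinetics from six animals per species: three dosed iv and three dosed po.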

[2] = molecular target: T1, GABA-A receptor; anion channel (Rattus norvegicus) (UniProt O09028+P15431+P18506+P18508+P19969+P20236+P23574+P23576+P28471+P28473+P30191+P62813+P63079+P63138+Q91ZM7+Q9ES14); experiment: Receptor occupancy in vivo by displacement of [3H]Ro 15-1788 binding from GABA-A receptor in rat, po; assay type: functional, organism-based
In short: (§2)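 Rat in vivo occupancy measured by [3H]Ro 15-1788 binding after oral dosing. Rats taken as a subgroup after the plus-maze trial, i.e. 30 min post-dose or later. ED50 derived from dose-dependent occupancy. Mean ± SEM, n = 5-10/group.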

[3] = molecular target: T2, GABA-A receptor; alpha-3/beta-3/gamma-2 (Homo sapiens, UniProt P18507+P28472+P34903); experiment: Displacement of [3H]Ro-151788 from recombinant human GABA-Aalpha3 receptor plus beta3gamma2; assay type: protein-complex assay
T2 sequence (P18507 whole entry): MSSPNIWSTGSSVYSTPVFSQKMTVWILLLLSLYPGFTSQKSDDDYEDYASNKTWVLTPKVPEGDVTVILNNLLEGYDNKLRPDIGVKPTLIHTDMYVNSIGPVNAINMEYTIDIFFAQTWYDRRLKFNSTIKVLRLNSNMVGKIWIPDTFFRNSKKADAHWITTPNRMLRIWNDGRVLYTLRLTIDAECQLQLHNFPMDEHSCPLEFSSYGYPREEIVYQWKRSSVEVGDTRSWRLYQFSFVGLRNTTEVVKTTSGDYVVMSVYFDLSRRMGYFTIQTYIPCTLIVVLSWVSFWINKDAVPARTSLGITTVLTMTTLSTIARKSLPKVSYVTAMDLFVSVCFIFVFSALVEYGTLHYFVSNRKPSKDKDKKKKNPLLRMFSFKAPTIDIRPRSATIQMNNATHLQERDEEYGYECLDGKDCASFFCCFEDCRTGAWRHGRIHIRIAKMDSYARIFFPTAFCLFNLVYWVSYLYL
T2 sequence (P28472 whole entry): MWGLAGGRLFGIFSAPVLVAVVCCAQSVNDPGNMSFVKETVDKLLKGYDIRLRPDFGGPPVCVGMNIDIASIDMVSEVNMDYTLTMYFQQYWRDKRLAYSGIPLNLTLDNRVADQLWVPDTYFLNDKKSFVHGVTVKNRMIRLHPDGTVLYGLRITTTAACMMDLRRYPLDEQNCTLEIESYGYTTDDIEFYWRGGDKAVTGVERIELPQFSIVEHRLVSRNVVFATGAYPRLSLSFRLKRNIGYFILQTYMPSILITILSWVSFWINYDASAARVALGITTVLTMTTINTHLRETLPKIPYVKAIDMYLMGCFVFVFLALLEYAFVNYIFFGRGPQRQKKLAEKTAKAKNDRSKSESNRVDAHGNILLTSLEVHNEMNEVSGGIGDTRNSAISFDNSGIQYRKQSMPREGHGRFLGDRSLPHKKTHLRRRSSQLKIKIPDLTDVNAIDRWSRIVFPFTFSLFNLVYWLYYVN
T2 sequence (P34903 whole entry): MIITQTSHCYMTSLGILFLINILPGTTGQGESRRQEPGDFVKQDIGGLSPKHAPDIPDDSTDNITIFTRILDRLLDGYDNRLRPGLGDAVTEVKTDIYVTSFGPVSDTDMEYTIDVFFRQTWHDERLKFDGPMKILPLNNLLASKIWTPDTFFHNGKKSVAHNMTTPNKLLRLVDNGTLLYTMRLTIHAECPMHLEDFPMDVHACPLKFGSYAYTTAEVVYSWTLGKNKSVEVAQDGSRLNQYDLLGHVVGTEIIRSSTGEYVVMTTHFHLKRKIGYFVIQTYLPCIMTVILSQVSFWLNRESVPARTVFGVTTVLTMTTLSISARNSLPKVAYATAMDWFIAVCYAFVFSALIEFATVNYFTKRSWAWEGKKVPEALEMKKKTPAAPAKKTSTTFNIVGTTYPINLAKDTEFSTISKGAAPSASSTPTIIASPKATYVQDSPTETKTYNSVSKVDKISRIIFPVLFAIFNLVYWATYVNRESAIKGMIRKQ
In short: (§3)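 Benzodiazepine-site binding on stably transfected αxβ3γ2 receptors (x = 1, 2, 3 or 5). Inhibition curves run with [3H]Ro15-1788 at roughly twice its Kd. Ki derived by Cheng-Prusoff equation. Mean of three to six determinations.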

Rattus norvegicus [4] = experiment: Anxiolytic activity in rat plus-maze assay at 1 mg/kg, po; assay type: functional, organism-based; set-up: dose 1 mg/kg
In short: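 Rats given vehicle (0.5% methyl cellulose) or compound orally; chlordiazepoxide 5 mg/kg ip as positive control. Placed on elevated plus maze 30 min after dosing; time on open arms recorded as anxiety index. Significance versus vehicle at p < 0.05; mean ± SEM, n = 16-18/group.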

[5] = Plasma clearance in dog; assay type: ADME, organism-based, Canis lupus familiaris; in short: as §1
[6] = Half life in dog; assay type: ADME, organism-based, Canis lupus familiaris; details: in vivo; in short: as §1
[7] = Oral bioavailability in dog; assay type: ADME, organism-based, Canis lupus familiaris; details: in vivo; in short: as §1
[8] = Oral bioavailability in Rhesus monkey; assay type: ADME, organism-based, Macaca mulatta; details: in vivo; in short: as §1
[9] = molecular target: T1, GABA-A receptor; anion channel (Rattus norvegicus); experiment: Receptor occupancy in vivo by displacement of [3H]Ro-151788 binding from GABA-A receptor in rat at 0.3 mg/kg, po; assay type: functional, organism-based; set-up: dose 0.3 mg/kg; in short: as §2
[10] = molecular target: GABA-A receptor; alpha-5/beta-3/gamma-2 (Homo sapiens) (UniProt P18507+P28472+P31644); experiment: Efficacy against recombinant human GABA-Aalpha5 plus beta-3-gamma-2 expressed in L(tk-) cells by whole cell patch clamp method; assay type: functional, cell-based
In short: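 Whole-cell patch clamp on αxβ3γ2 receptors stably expressed in L(tk-) cells, measuring the effect on current evoked by an EC20-equivalent of GABA. Reported relative to full agonist chlordiazepoxide (=1.0), or as direct percent modulation of the EC20 control, with inverse agonism given as percent. Mean of at least four independent experiments.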

[11] = molecular target: T3, GABA-A receptor; alpha-2/beta-3/gamma-2 (Homo sapiens, UniProt P18507+P28472+P47869); experiment: Displacement of [3H]Ro-151788 from recombinant human GABA-Aalpha2 receptor plus beta3gamma2; assay type: protein-complex assay; in short: as §3
T3 sequence (P18507 whole entry): T2 sequence (P18507 whole entry)
T3 sequence (P28472 whole entry): T2 sequence (P28472 whole entry)
T3 sequence (P47869 whole entry): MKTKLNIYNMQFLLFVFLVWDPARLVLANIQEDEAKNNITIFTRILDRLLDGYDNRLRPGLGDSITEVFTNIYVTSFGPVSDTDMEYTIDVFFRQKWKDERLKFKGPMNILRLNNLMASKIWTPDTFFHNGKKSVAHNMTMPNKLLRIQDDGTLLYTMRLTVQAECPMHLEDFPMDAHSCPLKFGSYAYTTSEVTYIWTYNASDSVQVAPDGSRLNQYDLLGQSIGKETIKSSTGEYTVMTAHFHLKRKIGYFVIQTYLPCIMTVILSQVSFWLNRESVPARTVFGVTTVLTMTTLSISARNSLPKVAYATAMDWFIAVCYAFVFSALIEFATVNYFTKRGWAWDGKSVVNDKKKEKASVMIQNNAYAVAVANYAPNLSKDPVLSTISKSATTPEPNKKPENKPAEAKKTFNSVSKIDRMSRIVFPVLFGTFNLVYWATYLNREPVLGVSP

Rattus norvegicus [12] = experiment: Anxiolytic activity in rat plus-maze assay at 1 mg/kg, po

| SMILES | clearance [1] [mL/min/kg] | Occ50 [2] [mg/kg] | Ki [3] [nM] | Activity (Rattus norvegicus [4]) | clearance [5] [mL/min/kg] | half-life [6] [h] | bioavailability [7] [%] | bioavailability [8] [%] | Activity [9] [%] | Efficacy [10] [%] | Ki [11] [nM] | Activity (Rattus norvegicus [12]) | Activity [2] [mg/kg] |
| --- | --- | --- | --- | --- | --- | --- | --- | --- | --- | --- | --- | --- | --- |
| Fc1cnc(-c2cc(-c3ccc(F)c(-c4ncccc4F)c3)cnn2)c(F)c1 | 3 | 0.09 | 2 | Active | – | – | – | – | – | – | – | – | – |
| Fc1cnc(-c2cc(-c3cnnc(-c4c(F)cncc4F)c3)ccc2F)c(F)c1 | 59 | 0.22 | 6.3 | – | 17 | 3.9 | 72 | 46 | 56 | -5 | – | – | – |
| Fc1cnc(-c2cc(-c3ccc(F)c(-c4ncc(F)cc4F)c3)cnn2)c(F)c1 | 1.3 | 0.52 | 8.5 | – | 3.9 | 15 | 40 | – | – | – | 10.9 | Active | – |
| Fc1cnc(-c2cc(-c3cnnc(-c4c(F)cc(F)cc4F)c3)ccc2F)c(F)c1 | – | – | 5 | – | – | – | – | – | – | – | 4.6 | – | 0.7 |
